High-throughput results (PubChem BioAssay)
CHT allo act – allosteric activators of human choline transporter CHT; Q9GZV3; CHT-expressing cells, membrane potential dye, choline EC20; stronger effect = higher value; LV-AA mutant CHT in HEK293 cells; B-score at 10 µM; actives 0.49% (n = 310,000); AID 488977;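 active = initial fluorescence not abnormally high and integrated response B-score, plate-corrected, over 3 SD above library mean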
Target sequence (Q9GZV3 whole entry, looked up): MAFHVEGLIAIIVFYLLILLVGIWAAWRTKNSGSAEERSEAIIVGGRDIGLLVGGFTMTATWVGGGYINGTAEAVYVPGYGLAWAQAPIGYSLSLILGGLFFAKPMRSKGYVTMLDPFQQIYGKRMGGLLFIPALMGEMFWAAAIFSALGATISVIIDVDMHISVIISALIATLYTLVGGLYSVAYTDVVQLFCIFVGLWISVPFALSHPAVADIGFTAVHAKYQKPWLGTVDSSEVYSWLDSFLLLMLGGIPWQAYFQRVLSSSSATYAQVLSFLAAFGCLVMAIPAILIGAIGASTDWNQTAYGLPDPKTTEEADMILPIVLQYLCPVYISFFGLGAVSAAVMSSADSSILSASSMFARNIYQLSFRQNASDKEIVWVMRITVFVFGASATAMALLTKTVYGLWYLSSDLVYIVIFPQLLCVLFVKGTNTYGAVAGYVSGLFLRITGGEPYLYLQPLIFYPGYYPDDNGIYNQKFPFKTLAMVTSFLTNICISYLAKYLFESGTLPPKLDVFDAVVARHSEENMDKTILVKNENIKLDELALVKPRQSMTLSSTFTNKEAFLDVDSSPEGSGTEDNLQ
Hep lipid drop – hepatic lipid droplet formation modulation; inhibition, % at 6.5 µM; AID 1656; actives 0.4% (n = 240,000); AML12 mouse hepatocytes, oleate lipid droplets, BODIPY imaging;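 active = lipid droplet intensity inhibited by at least 50%, with more than 500 cells counted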
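Material – mouse AML12 hepatocyte cell line, fixed after treatment · Compound dosing – one dose, 6.5 µM compound · Times – compound with oleate, overnight · Measured by – Image-based BODIPY and DAPI two-channel analysis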
PHOSPHO1 inh – PHOSPHO1 (human) inhibition; actives 1.1% (n = 290,000); Q8TCT1; AID 1565; inhibition, % at 13.3 µM; recombinant PHOSPHO1, absorbance phosphatase assay; in the data active = inhibition above about 60%
HSF-1 act – increases HSF-1 driven luciferase reporter signal; NIH3T3-HGL HSF-1 luciferase reporter, MG132, 8 h; 100% = twice DMSO control signal; activation, % at 9 µM; actives 1.7% (n = 300,000);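 active = mean replicate activation of at least 50% with a set share of replicates each reaching 50%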;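 also: 0% = median of the neutral control wells and 100% = twice that signal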
HSF1 inh – HSF1 inhibition; activity change, negative = inhibition, % at 7.5 µM (by protocol); actives 0.77% (n = 300,000); AID 2098; NIH3T3-HGL HSE-luciferase, MG132-induced, luminescence 8 h; stronger effect = lower value;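 active = more than half of replicate wells show activity change below -50%, luminescence cut by over half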;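 also: luciferase reports HSF-1 transcriptional activity via heat shock element; 0% = median of DMSO wells and -100% = zero luminescence signal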
CHT inh – human CHT choline transport inhibition; CHT-expressing cells, membrane potential dye, choline response; stronger effect = lower value; B-score at 10 µM; actives 0.86% (n = 310,000);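 active = B-score over 3 SD under the library average, and starting fluorescence ratio not unusually high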;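 also: choline stimulus applied at its EC90 after an EC20 pre-addition; B-score computed on integrated fluorescence ratio after choline addition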
Hep lipid conf – hepatic lipid droplet formation inhibition, confirmed; shares compounds with Hep lipid drop; AML12 mouse hepatocytes, BODIPY lipid droplet imaging; droplets induced with 100 µM oleic acid; inhibition, % at 5.2 µM; actives 65% (n = 870); AID 463183;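 active = inhibition of lipid droplet metric at least 50%, with more than 300 cells in each of four replicates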;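 also: plate controls were DMSO with oleic acid for no effect and 5 µM Triacsin-C for full effect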
AML12 cytotox – toxic to AML12 mouse hepatocytes in counter-screen; shares compounds with Hep lipid drop; actives 3% (n = 870); DAPI nuclear morphology cytotoxicity imaging; stronger effect = higher value; cells fed 100 µM oleate overnight; AID 463200; z-score at 5 µM; in the data active = z-score above about 6.3;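 also: compound exposure lasted overnight at 37 °C before fixation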
AML12 tox conf – confirmation of cytotoxicity in AML12 mouse hepatocytes; shares compounds with Hep lipid drop; AML12 mouse hepatocyte viability, ATP luminescence; cells loaded with 100 µM oleic acid; cytotoxicity, % at 50 µM; AID 463219; 530 tested, under 10 active;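 active = cytotoxicity above 50% in each of four replicates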;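 also: compound exposure lasted overnight at 37 °C before the ATP read; 0% = DMSO-treated cells and 100% = wells with no cells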
Numbers without * were called inactive. In the library only some 4.9% were active in any assay of this set; here they are far more common.

Screening O=C(Cn1nnc(-c2ccc([N+](=O)[O-])cc2)n1)NNC(=O)c1ccccc1 returned CHT allo act inactive, Hep lipid drop 59*, PHOSPHO1 inh 28, HSF-1 act 7, HSF1 inh -5, CHT inh inactive, Hep lipid conf 29 and AML12 cytotox 0.18.
For COc1ccc(C(=O)NCCNC(=O)c2ccc(C)nc2)cc1 the results were CHT allo act inactive, Hep lipid drop 27, PHOSPHO1 inh 32, HSF-1 act -7, HSF1 inh -2 and CHT inh inactive.
Screening N/C(=N/O)c1nc(N2CCCCC2)nc(N2CCCCC2)n1 returned CHT allo act inactive, Hep lipid drop 8, PHOSPHO1 inh 6, HSF-1 act 6, HSF1 inh -9 and CHT inh inactive.
Screening Cc1ccc(NC(=O)CN(C)CC(=O)Nc2ccc(N3CCOCC3)cc2)c(C)c1 returned CHT allo act inactive, Hep lipid drop 53*, PHOSPHO1 inh -11, HSF-1 act -2, HSF1 inh -1, CHT inh inactive, Hep lipid conf 84* and AML12 cytotox -0.99.
For O=C(Cn1cnc2c(nnn2Cc2ccc(F)cc2)c1=O)NC1CCCC1 the results were CHT allo act inactive, PHOSPHO1 inh 16, HSF-1 act 37, HSF1 inh 7 and CHT inh inactive.
Screening CC(=O)c1ccc(N2CCCC2)c(F)c1 returned CHT allo act inactive, Hep lipid drop 53*, PHOSPHO1 inh 10, HSF-1 act 17, HSF1 inh 4, CHT inh inactive, Hep lipid conf 23 and AML12 cytotox -0.96.
`CC(C)(C)C(=O)/C=c1\[nH]c(=O)/c(=C\c2ccc(F)cc2)s1` gave CHT allo act inactive, Hep lipid drop 67*, PHOSPHO1 inh 19, HSF-1 act 1, HSF1 inh 3, CHT inh inactive, Hep lipid conf 98*, AML12 cytotox 0.89 and AML12 tox conf 6.
COc1c([N+](=O)[O-])cc(C(=O)NNC(=O)c2ccc(C)cc2)cc1[N+](=O)[O-] was read as CHT allo act inactive, Hep lipid drop 56*, HSF-1 act -10, HSF1 inh -4, CHT inh inactive, Hep lipid conf 32 and AML12 cytotox 0.11.
`CC(=O)CSc1nnc(-c2ccc3c(c2)OCO3)o1` gave CHT allo act inactive, Hep lipid drop 17, PHOSPHO1 inh -8, HSF-1 act 0, HSF1 inh 2 and CHT inh inactive.
`Cc1ccc(-c2cc(-c3c(C)nn(C)c(=O)c3N)[nH]n2)cc1` gave CHT allo act inactive, Hep lipid drop 56*, PHOSPHO1 inh 29, HSF-1 act -3, HSF1 inh 4, CHT inh inactive, Hep lipid conf 79* and AML12 cytotox -0.36.
CCOC(=O)c1ccc(S(=O)(=O)NCC(c2ccc(N(C)C)cc2)c2c[nH]c3ccccc23)cc1 (configuration not stated) was read as CHT allo act inactive, Hep lipid drop 96*, PHOSPHO1 inh -9, HSF-1 act 9, HSF1 inh 3, CHT inh inactive, Hep lipid conf 108*, AML12 cytotox 0.39 and AML12 tox conf 14.
Screening C/C(=C\c1cccc(Cl)c1Cl)C(=O)c1c(C)cc(C)[nH]c1=O returned CHT allo act inactive, Hep lipid drop 52*, PHOSPHO1 inh 40, HSF-1 act 0, HSF1 inh -1, CHT inh inactive, Hep lipid conf 27 and AML12 cytotox 0.23.
